In one assay the test system is BGC-823. In words: Cytotoxicity against human BGC823 cells by MTT assay. The assay is classed as functional, cell-based. A digest of the protocol:
(§1)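 Panel of human tumour lines: A549 lung adenocarcinoma, BGC-823 stomach cancer, MCF-7 breast cancer, Bel7402 hepatoma and HCT-8 colon cancer. Activity reported as IC50 in μg/mL.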

In a further assay the test system is MCF7. In words: Cytotoxicity against human MCF7 cells by MTT assay. The assay is classed as functional, cell-based. The method, boiled down: as §1
On the technique in general: Formazan colour is commonly taken as a measure of viable cells.

The subject of a further assay is A549. In words: Cytotoxicity against human A549 cells by MTT assay. The class given is functional, cell-based. A digest of the protocol: as §1
The next assay relates to Bel-7402. In words: Cytotoxicity against human Bel7402 cells by MTT assay. The class given is functional, cell-based. The method, boiled down: as §1
The subject of the next assay is HCT-8. In words: Cytotoxicity against human HCT8 cells by MTT assay. The class given is functional, cell-based. The method, boiled down:
as §1

Another assay deals with Candida albicans. In words: Antimicrobial activity against Candida albicans. The assay is classed as functional. The method, boiled down:
(§2)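 Whole-organism tests on S. aureus, E. coli and the yeast C. albicans. Potency reported as MIC50 in μg/mL.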

A further assay has as its system Escherichia coli. In words: Antimicrobial activity against Escherichia coli. The assay is classed as functional. The method, boiled down: as §2
The test system of the next assay is Staphylococcus aureus. In words: Antimicrobial activity against Staphylococcus aureus. The class given is functional. A digest of the protocol:
as §2

As usually defined, the IC50 is the concentration that gives 50% inhibition. As a reminder, the MIC is the lowest concentration that inhibits growth of the organism. Read a high MIC as weaker potency.

On to `CC(=O)/C=C/c1cc(O)c(O)c(Br)c1Br`, for which the IC50 with BGC-823, in the assay with MCF7, in the assay on A549, in the assay with Bel-7402 and in the assay with HCT-8 was over 10 mg/L each time.
In the case of `COc1c(O)cc(C(Cc2cc(O)c(O)c(Br)c2Br)C(=O)O)cc1Br` (configuration not stated), the MIC in the assay on Candida albicans, against Escherichia coli and against Staphylococcus aureus was over 100 mg/L in each case. For the same compound, the half-inhibitory concentration (IC50) in the assay on BGC-823, in the assay on MCF7, in the assay on A549, in the assay with Bel-7402 and in the assay on HCT-8 was over 10 mg/L throughout.
As for `COC(=O)Cc1cc(O)c(OC)c(Br)c1`, the minimal inhibitory concentration (MIC) in the assay on Candida albicans, in the assay on Escherichia coli and against Staphylococcus aureus was over 100 mg/L each time. In addition, the half-inhibitory concentration (IC50) in the assay on BGC-823, with MCF7, in the assay with A549, in the assay on Bel-7402 and with HCT-8 was over 10 mg/L throughout.
For `C[S+]([O-])Cc1cc(O)c(O)c(Br)c1Br` (configuration not stated), the MIC with Candida albicans, against Escherichia coli and against Staphylococcus aureus was over 100 mg/L each time. Further, the IC50 in the assay with BGC-823, in the assay with MCF7, in the assay with A549, in the assay on Bel-7402 and in the assay on HCT-8 was over 10 mg/L in each case.
With `COC(=O)C(Cc1cc(O)c(O)c(Br)c1Br)c1cc(O)c(OC)c(Br)c1` (configuration not stated), the IC50 in the assay on BGC-823, in the assay with MCF7, with A549, with Bel-7402 and in the assay with HCT-8 was over 10 mg/L each time.
On to `COc1c(O)cc(C(=O)O)cc1Br`, for which the MIC against Candida albicans, in the assay with Escherichia coli and against Staphylococcus aureus was over 100 mg/L in each case. The IC50 in the assay with BGC-823, in the assay with MCF7, in the assay with A549, in the assay on Bel-7402 and in the assay with HCT-8 was over 10 mg/L throughout.

These data come from ChEMBL document CHEMBL1151235, “Bromophenol derivatives from the red alga Rhodomela confervoides” (J Nat Prod, 2004).
